Reference: ChEMBL document CHEMBL1275598, “In vitro activity of ceftaroline against community-associated methicillin-resistant, vancomycin-intermediate, vancomycin-resistant, and daptomycin-nonsusceptible Staphylococcus aureus isolates” (2010)

What was measured:
Staphylococcus aureus [1] = test: Antimicrobial activity against vancomycin resistant Staphylococcus aureus VRS-10 expressing SCCmec type 2 element by microdilution method in presence of 50 mg/L calcium
Staphylococcus aureus [2] = test: Antimicrobial activity against vancomycin-intermediate Staphylococcus aureus assessed as susceptible isolates by microdilution method in presence of 50 mg/L calcium; assay type: functional
Procedure, shortened: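 Broth microdilution MIC per CLSI in cation-adjusted Mueller-Hinton broth, with calcium added to a final 50 mg/liter for daptomycin testing. MIC is the lowest drug concentration with no visible growth, read by eye. Percent susceptible was assigned from CLSI breakpoints. S. aureus ATCC 29213 and E. faecalis ATCC 29212 served as control strains.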

Staphylococcus aureus [3] = test: Antimicrobial activity against vancomycin intermediate Staphylococcus aureus NRS-126 expressing SCCmec type 2 element by microdilution method in presence of 50 mg/L calcium; assay type: functional
Procedure, shortened: (§1)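 Daptomycin MIC by CLSI broth microdilution in cation-adjusted Mueller-Hinton broth, supplemented with calcium to a final 50 mg/liter. Read visually as the lowest concentration with no visible growth. ATCC 29213 and E. faecalis ATCC 29212 served as controls. CA-MRSA and DNSSA isolates came from patients at the study hospital; VISA isolates came from NARSA.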

Staphylococcus aureus [4] = test: Bactericidal activity against daptomycin-nonsusceptible Staphylococcus aureus assessed as antibiotic concentration that reduced the number of viable cells by =>99.9% by colony count method in presence of 50 mg/L calcium; assay type: functional
Procedure, shortened: (§2)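 MBC per CLSI following microdilution in cation-adjusted Mueller-Hinton broth with calcium added to 50 mg/liter final. Defined as the concentration giving ≥99.9% reduction in viable cells, judged from colony counts of the growth control well against Pearson rejection-value tables.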

Staphylococcus aureus [5] = test: Antimicrobial activity against vancomycin intermediate Staphylococcus aureus NRS-17 expressing SCCmec type 2 element by microdilution method in presence of 50 mg/L calcium; assay type: functional; procedure, shortened: as §1
Staphylococcus aureus [6] = test: Antimicrobial activity against vancomycin resistant Staphylococcus aureus VRS-2 expressing SCCmec type 2 element by microdilution method in presence of 50 mg/L calcium
Staphylococcus aureus [7] = test: Antimicrobial activity against vancomycin-intermediate Staphylococcus aureus by microdilution method in presence of 50 mg/L calcium; assay type: functional
Procedure, shortened: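 Daptomycin MIC by CLSI broth microdilution in cation-adjusted Mueller-Hinton broth supplemented with calcium to a final 50 mg/liter. The endpoint is the lowest concentration with no visible growth, read visually. S. aureus ATCC 29213 and E. faecalis ATCC 29212 were used as control strains.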

Staphylococcus aureus [8] = test: Antimicrobial activity against vancomycin-resistant Staphylococcus aureus assessed as susceptible isolates by microdilution method in presence of 50 mg/L calcium; assay type: functional
Procedure, shortened: (§3)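 Broth microdilution per CLSI in cation-adjusted Mueller-Hinton broth supplemented with calcium to 50 mg/liter final. Antibiotic powders were reconstituted per CLSI. The MIC was read visually as the lowest drug concentration with no visible growth. S. aureus ATCC 29213 and E. faecalis ATCC 29212 served as control strains.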

Staphylococcus aureus [9] = test: Antimicrobial activity against daptomycin-nonsusceptible Staphylococcus aureus by microdilution method in presence of 50 mg/L calcium; assay type: functional; procedure, shortened: as §1
Staphylococcus aureus [10] = test: Antimicrobial activity against vancomycin resistant Staphylococcus aureus VRS-6 expressing SCCmec type 2 element by microdilution method in presence of 50 mg/L calcium; assay type: functional; procedure, shortened: as §3
Staphylococcus aureus [11] = test: Antimicrobial activity against vancomycin intermediate Staphylococcus aureus NRS-19 expressing SCCmec type 2 element by microdilution method in presence of 50 mg/L calcium; assay type: functional; procedure, shortened: as §1
Staphylococcus aureus [12] = test: Antimicrobial activity against vancomycin resistant Staphylococcus aureus VRS-5 expressing SCCmec type 2 element by microdilution method in presence of 50 mg/L calcium
Staphylococcus aureus [13] = test: Antimicrobial activity against vancomycin intermediate Staphylococcus aureus NRS-26 expressing SCCmec type 2 element by microdilution method in presence of 50 mg/L calcium; assay type: functional; procedure, shortened: as §1
Staphylococcus aureus [14] = test: Antimicrobial activity against community-acquired methicillin-resistant Staphylococcus aureus by microdilution method in presence of 50 mg/L calcium; assay type: functional; procedure, shortened: as §1
Staphylococcus aureus [15] = test: Antimicrobial activity against vancomycin intermediate Staphylococcus aureus NRS-73 expressing SCCmec type 4d element by microdilution method in presence of 50 mg/L calcium; assay type: functional; procedure, shortened: as §1
Staphylococcus aureus [16] = test: Antimicrobial activity against vancomycin intermediate Staphylococcus aureus NRS-18 expressing SCCmec type 2 element by microdilution method in presence of 50 mg/L calcium; assay type: functional; procedure, shortened: as §1
Staphylococcus aureus [17] = test: Bactericidal activity against community-acquired methicillin-resistant Staphylococcus aureus assessed as antibiotic concentration that reduced the number of viable cells by =>99.9% by colony count method in presence of 50 mg/L calcium; assay type: functional; procedure, shortened: as §2
Staphylococcus aureus [18] = test: Antimicrobial activity against vancomycin intermediate Staphylococcus aureus NRS-27 expressing SCCmec type 2 element by microdilution method in presence of 50 mg/L calcium; assay type: functional; procedure, shortened: as §1
Staphylococcus aureus [19] = test: Antimicrobial activity against vancomycin resistant Staphylococcus aureus VRS-3 expressing SCCmec type 4 element by microdilution method in presence of 50 mg/L calcium
Staphylococcus aureus [20] = test: Antimicrobial activity against vancomycin resistant Staphylococcus aureus VRS-9 expressing SCCmec type 2 element by microdilution method in presence of 50 mg/L calcium
Staphylococcus aureus [21] = test: Antimicrobial activity against vancomycin intermediate Staphylococcus aureus NRS-4 expressing SCCmec type 2 element by microdilution method in presence of 50 mg/L calcium; assay type: functional; procedure, shortened: as §1
Staphylococcus aureus [22] = test: Antimicrobial activity against vancomycin resistant Staphylococcus aureus VRS-7 expressing SCCmec element by microdilution method in presence of 50 mg/L calcium; assay type: functional; procedure, shortened: as §3
Staphylococcus aureus [23] = test: Bactericidal activity against vancomycin-intermediate Staphylococcus aureus assessed as antibiotic concentration that reduced the number of viable cells by =>99.9% by colony count method in presence of 50 mg/L calcium; assay type: functional; procedure, shortened: as §2
Staphylococcus aureus [24] = test: Antimicrobial activity against vancomycin intermediate Staphylococcus aureus NRS-3 expressing SCCmec type 2 element by microdilution method in presence of 50 mg/L calcium; assay type: functional; procedure, shortened: as §1
Staphylococcus aureus [25] = test: Antimicrobial activity against vancomycin resistant Staphylococcus aureus VRS-1 expressing SCCmec type 2 element by microdilution method in presence of 50 mg/L calcium; assay type: functional; procedure, shortened: as §3
Staphylococcus aureus [26] = test: Antimicrobial activity against vancomycin intermediate Staphylococcus aureus NRS-403 expressing SCCmec type 2 element by microdilution method in presence of 50 mg/L calcium; assay type: functional; procedure, shortened: as §1
Staphylococcus aureus [27] = test: Antimicrobial activity against community-acquired methicillin-resistant Staphylococcus aureus assessed as susceptible isolates by microdilution method in presence of 50 mg/L calcium; assay type: functional
Procedure, shortened: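 Daptomycin MICs by CLSI broth microdilution in cation-adjusted Mueller-Hinton broth with calcium added to a final 50 mg/liter, read visually. Percentage susceptible among 92 CA-MRSA isolates assigned by CLSI breakpoints.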

Staphylococcus aureus [28] = test: Antimicrobial activity against vancomycin intermediate Staphylococcus aureus NRS-51 expressing SCCmec type 2 element by microdilution method in presence of 50 mg/L calcium; assay type: functional; procedure, shortened: as §1
Staphylococcus aureus [29] = test: Antimicrobial activity against vancomycin intermediate Staphylococcus aureus NRS-24 expressing SCCmec type 2 element by microdilution method in presence of 50 mg/L calcium; assay type: functional; procedure, shortened: as §1
Staphylococcus aureus [30] = test: Antimicrobial activity against vancomycin intermediate Staphylococcus aureus NRS-404 expressing SCCmec type 2 element by microdilution method in presence of 50 mg/L calcium; assay type: functional; procedure, shortened: as §1

Q: How did the MIC (Staphylococcus aureus [1]) turn out when `CCCCCCCCCC(=O)N[C@@H](Cc1c[nH]c2ccccc12)C(=O)N[C@H](CC(N)=O)C(=O)N[C@@H](CC(=O)O)C(=O)N[C@@H]1C(=O)NCC(=O)N[C@@H](CCCN)C(=O)N[C@@H](CC(=O)O)C(=O)N[C@H](C)C(=O)N[C@@H](CC(=O)O)C(=O)NCC(=O)N[C@H](CO)C(=O)N[C@@H]([C@H](C)CC(=O)O)C(=O)N[C@@H](CC(=O)c2ccccc2N)C(=O)O[C@@H]1C` was run?
A: 0.5 µg/mL

Q: What about the Activity (Staphylococcus aureus [2]) of the same compound?
A: 35%

Q: And the MIC (Staphylococcus aureus [3])?
A: 2 µg/mL

Q: What about the MBC (Staphylococcus aureus [4]) of the same compound?
A: 4 µg/mL

Q: What about the MBC50 (Staphylococcus aureus [4]) of the same compound?
A: 8 µg/mL

Q: And the MBC (Staphylococcus aureus [4]; Staphylococcus aureus, read-out: MBC)?
A: 5.94 µg/mL

Q: And the MIC (Staphylococcus aureus [5])?
A: 4 µg/mL

Q: And the MIC (Staphylococcus aureus [6])?
A: 0.5 µg/mL

Q: What about the MIC50 (Staphylococcus aureus [7]) of the same compound?
A: 2 µg/mL

Q: And the MIC90 (Staphylococcus aureus [7])?
A: 4 µg/mL

Q: And the Activity (Staphylococcus aureus [8])?
A: 100%

Q: What about the MIC (Staphylococcus aureus [9]) of the same compound?
A: 4 µg/mL

Q: What about the MIC50 (Staphylococcus aureus [9]) of the same compound?
A: 4 µg/mL

Q: And the MIC (Staphylococcus aureus [10])?
A: 1 µg/mL

Q: What about the MIC (Staphylococcus aureus [11]) of the same compound?
A: 2 µg/mL

Q: And the MIC (Staphylococcus aureus [12])?
A: 0.5 µg/mL

Q: What about the MIC (Staphylococcus aureus [13]) of the same compound?
A: 4 µg/mL

Q: What about the MIC50 (Staphylococcus aureus [14]) of the same compound?
A: 0.5 µg/mL

Q: What about the MIC90 (Staphylococcus aureus [14]) of the same compound?
A: 1 µg/mL

Q: And the MIC (Staphylococcus aureus [15])?
A: 2 µg/mL

Q: And the MIC (Staphylococcus aureus [16])?
A: 1 µg/mL

Q: What about the MBC50 (Staphylococcus aureus [17]) of the same compound?
A: 0.5 µg/mL

Q: What about the MBC90 (Staphylococcus aureus [17]) of the same compound?
A: 1 µg/mL

Q: And the MBC (Staphylococcus aureus [17]; Staphylococcus aureus)?
A: 0.25 µg/mL

Q: What about the MIC (Staphylococcus aureus [18]) of the same compound?
A: 1 µg/mL

Q: And the MIC (Staphylococcus aureus [19])?
A: 0.5 µg/mL

Q: What about the MIC (Staphylococcus aureus [20]) of the same compound?
A: 0.5 µg/mL

Q: And the MIC (Staphylococcus aureus [21])?
A: 1 µg/mL

Q: What about the MIC (Staphylococcus aureus [22]) of the same compound?
A: 1 µg/mL

Q: What about the MBC50 (Staphylococcus aureus [23]) of the same compound?
A: 2 µg/mL

Q: What about the MBC90 (Staphylococcus aureus [23]) of the same compound?
A: 4 µg/mL

Q: And the MBC (Staphylococcus aureus [23]; Staphylococcus aureus)?
A: 0.5 µg/mL

Q: What about the MIC (Staphylococcus aureus [24]) of the same compound?
A: 4 µg/mL

Q: And the MIC (Staphylococcus aureus [25])?
A: 1 µg/mL

Q: And the MIC (Staphylococcus aureus [26])?
A: 2 µg/mL

Q: And the Activity (Staphylococcus aureus [27])?
A: 100%

Q: And the MIC (Staphylococcus aureus [28])?
A: 1 µg/mL

Q: What about the MIC (Staphylococcus aureus [29]) of the same compound?
A: 2 µg/mL

Q: What about the MIC (Staphylococcus aureus [30]) of the same compound?
A: 2 µg/mL
